In ChEMBL document CHEMBL4190234, “Design, synthesis and anticancer activity of new monastrol analogues bearing 1,3,4-oxadiazole moiety” (Eur J Med Chem, 2017):

Assays:
Format in all cases: functional
786-0 = experiment: Growth inhibition of human 786-0 cells at 10 uM incubated for 48 hrs by sulforhodamine B assay relative to control; conditions: 786-0, 48 h, read-out: GI
Method in brief: (§1)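 Single-dose screen at 10 μM final: cells in RPMI 1640, 5% FBS, 2 mM L-glutamine, plated 5,000–40,000/well, preincubated 24 h at 37°C, 5% CO2; drug 48 h; adherent cells fixed with 10% TCA, suspension cells with 16% TCA; SRB stain, absorbance 515 nm; percentage growth versus untreated control, with time-zero plates.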

HCT-116 = experiment: Growth inhibition of human HCT116 cells at 10 uM incubated for 48 hrs by sulforhodamine B assay relative to control; conditions: HCT-116, 48 h, read-out: GI; method in brief: as §1
HCT-15 = experiment: Growth inhibition of human HCT15 cells at 10 uM incubated for 48 hrs by sulforhodamine B assay relative to control; conditions: HCT-15, 48 h, read-out: GI; method in brief: as §1
MCF7 = experiment: Growth inhibition of human MCF7 cells at 10 uM incubated for 48 hrs by sulforhodamine B assay relative to control; conditions: MCF7, 48 h, read-out: GI; method in brief: as §1
Hs-578T = experiment: Growth inhibition of human Hs 578T cells at 10 uM incubated for 48 hrs by sulforhodamine B assay relative to control; conditions: read-out: GI; method in brief: as §1
NCI-H322M = experiment: Growth inhibition of human NCI-H322M cells at 10 uM incubated for 48 hrs by sulforhodamine B assay relative to control; conditions: read-out: GI; method in brief: as §1
RXF 393 = experiment: Growth inhibition of human RXF393 cells at 10 uM incubated for 48 hrs by sulforhodamine B assay relative to control; conditions: RXF 393, 48 h, read-out: GI; method in brief: as §1
SF-295 = experiment: Growth inhibition of human SF295 cells at 10 uM incubated for 48 hrs by sulforhodamine B assay relative to control; conditions: SF-295, 48 h, read-out: GI
Method in brief: (§2)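 NCI single-dose screen: cells grown in RPMI 1640 with 5% FBS and 2 mM L-glutamine, plated at 5,000–40,000 cells/well and preincubated 24 h at 37 °C, 5% CO2. Compounds taken from DMSO stock and tested at final 10 µM for 48 h. Cells fixed with TCA, stained with 0.4% SRB, absorbance read at 515 nm. Percentage growth calculated against untreated controls; controls held DMSO at the same dilution.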

TK-10 = experiment: Growth inhibition of human TK10 cells at 10 uM incubated for 48 hrs by sulforhodamine B assay relative to control; conditions: TK-10, 48 h, read-out: GI; method in brief: as §2
NCI-H522 = experiment: Growth inhibition of human NCI-H522 cells at 10 uM incubated for 48 hrs by sulforhodamine B assay relative to control; conditions: NCI-H522, 48 h, read-out: GI; method in brief: as §1
MDA-MB-435 = experiment: Growth inhibition of human MDA-MB-435 cells at 10 uM incubated for 48 hrs by sulforhodamine B assay relative to control; conditions: MDA-MB-435, 48 h, read-out: GI; method in brief: as §1
HCC 2998 = experiment: Growth inhibition of human HCC2998 cells at 10 uM incubated for 48 hrs by sulforhodamine B assay relative to control; conditions: HCC 2998, 48 h, read-out: GI; method in brief: as §1
MOLT-4 = experiment: Growth inhibition of human MOLT4 cells at 10 uM incubated for 48 hrs by sulforhodamine B assay relative to control; conditions: MOLT-4, 48 h, read-out: GI; method in brief: as §1
COLO 205 = experiment: Growth inhibition of human COLO205 cells at 10 uM incubated for 48 hrs by sulforhodamine B assay relative to control; conditions: COLO 205, 48 h, read-out: GI; method in brief: as §1
SNB-75 = experiment: Growth inhibition of human SNB75 cells at 10 uM incubated for 48 hrs by sulforhodamine B assay relative to control; conditions: SNB-75, 48 h, read-out: GI; method in brief: as §2
M14 = experiment: Growth inhibition of human M14 cells at 10 uM incubated for 48 hrs by sulforhodamine B assay relative to control; conditions: M14, 48 h, read-out: GI; method in brief: as §1
LOX IMVI = experiment: Growth inhibition of human LOXIMVI cells at 10 uM incubated for 48 hrs by sulforhodamine B assay relative to control; conditions: read-out: GI; method in brief: as §1
HT-29 = experiment: Growth inhibition of human HT-29 cells at 10 uM incubated for 48 hrs by sulforhodamine B assay relative to control; conditions: HT-29, 48 h, read-out: GI; method in brief: as §1
KM12 = experiment: Growth inhibition of human KM12 cells at 10 uM incubated for 48 hrs by sulforhodamine B assay relative to control; conditions: KM12, 48 h, read-out: GI; method in brief: as §1
OVCAR-4 = experiment: Growth inhibition of human OVCAR4 cells at 10 uM incubated for 48 hrs by sulforhodamine B assay relative to control; conditions: OVCAR-4, 48 h, read-out: GI; method in brief: as §1
SF-268 = experiment: Growth inhibition of human SF268 cells at 10 uM incubated for 48 hrs by sulforhodamine B assay relative to control; conditions: SF-268, 48 h, read-out: GI; method in brief: as §2
HL-60(TB) = experiment: Growth inhibition of human HL-60(TB) cells at 10 uM incubated for 48 hrs by sulforhodamine B assay relative to control; conditions: HL-60, 48 h, read-out: GI
Method in brief: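 Single dose of 10 µM in the NCI ~60-line panel. Cells grown in RPMI 1640 with 5% FBS and 2 mM L-glutamine, plated and pre-incubated 24 h, then exposed 48 h at 37°C under 5% CO2. Suspension cells fixed with TCA (16% final) and stained with sulforhodamine B, A515 read. Reported as percent growth versus untreated control and as GI%.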

IGROV-1 = experiment: Growth inhibition of human IGROV1 cells at 10 uM incubated for 48 hrs by sulforhodamine B assay relative to control; conditions: IGROV-1, 48 h, read-out: GI; method in brief: as §1
HOP-92 = experiment: Growth inhibition of human HOP92 cells at 10 uM incubated for 48 hrs by sulforhodamine B assay relative to control; conditions: HOP-92, 48 h, read-out: GI; method in brief: as §1
CCRF-CEM = experiment: Growth inhibition of human CCRF-CEM cells at 10 uM incubated for 48 hrs by sulforhodamine B assay relative to control; conditions: read-out: GI; method in brief: as §1
UO-31 = experiment: Growth inhibition of human UO31 cells at 10 uM incubated for 48 hrs by sulforhodamine B assay relative to control; conditions: UO-31, 48 h, read-out: GI; method in brief: as §2
NCI-H460 = experiment: Growth inhibition of human NCI-H460 cells at 10 uM incubated for 48 hrs by sulforhodamine B assay relative to control; conditions: NCI-H460, 48 h, read-out: GI; method in brief: as §1
SK-MEL-5 = experiment: Growth inhibition of human SK-MEL-5 cells at 10 uM incubated for 48 hrs by sulforhodamine B assay relative to control; conditions: SK-MEL-5, 48 h, read-out: GI; method in brief: as §2
OVCAR-5 = experiment: Growth inhibition of human OVCAR5 cells at 10 uM incubated for 48 hrs by sulforhodamine B assay relative to control; conditions: OVCAR-5, 48 h, read-out: GI; method in brief: as §1
A498 = experiment: Growth inhibition of human A498 cells at 10 uM incubated for 48 hrs by sulforhodamine B assay relative to control; conditions: A498, 48 h, read-out: GI; method in brief: as §1

Compound	inhibition of growth at 10 µM (786-0) [%]	inhibition of growth at 10 µM (HCT-116) [%]	inhibition of growth at 10 µM (HCT-15) [%]	inhibition of growth at 10 µM (MCF7) [%]	inhibition of growth at 10 µM (Hs-578T) [%]	inhibition of growth at 10 µM (NCI-H322M) [%]	inhibition of growth at 10 µM (RXF 393) [%]	inhibition of growth at 10 µM (SF-295) [%]	inhibition of growth at 10 µM (TK-10) [%]	inhibition of growth at 10 µM (NCI-H522) [%]	inhibition of growth at 10 µM (MDA-MB-435) [%]	inhibition of growth at 10 µM (HCC 2998) [%]	inhibition of growth at 10 µM (MOLT-4) [%]	inhibition of growth at 10 µM (COLO 205) [%]	inhibition of growth at 10 µM (SNB-75) [%]	inhibition of growth at 10 µM (M14) [%]	inhibition of growth at 10 µM (LOX IMVI) [%]	inhibition of growth at 10 µM (HT-29) [%]	inhibition of growth at 10 µM (KM12) [%]	inhibition of growth at 10 µM (OVCAR-4) [%]	further results
CCOC(=O)C1=C(C)NC(SCc2nnc(-c3ccc(Cl)cc3)o2)=NC1c1ccc(F)cc1 (stereo not given)	10.7	21.7	15.8	13.3	< 10	< 10	< 10	< 10	13.9	17.5	< 10	< 10	20.4	< 10	< 10	< 10	< 10	10.3	< 10	< 10	inhibition of growth at 10 µM (SF-268): < 10%; inhibition of growth at 10 µM (HL-60(TB)): 23.5%; inhibition of growth at 10 µM (IGROV-1): 17.1%; inhibition of growth at 10 µM (HOP-92): 27.8%; inhibition of growth at 10 µM (CCRF-CEM): 16.9%; inhibition of growth at 10 µM (UO-31): 22.2%; inhibition of growth at 10 µM (NCI-H460): < 10%; inhibition of growth at 10 µM (SK-MEL-5): 12.5%; inhibition of growth at 10 µM (OVCAR-5): < 10%; inhibition of growth at 10 µM (A498): 12.3%
CCOC(=O)C1=C(C)NC(SCc2nnc(-c3ccc(Cl)cc3)o2)=NC1c1ccc(Cl)cc1 (stereo not given)	16.6	53.8	32.4	51	16.3	17.7	32.3	25.9	22.5	31.1	30.4	20.1	93	20.4	26.3	30.7	23.1	24.8	30.3	30	inhibition of growth at 10 µM (SF-268): 14%; inhibition of growth at 10 µM (HL-60(TB)): 78.6%; inhibition of growth at 10 µM (IGROV-1): 37.7%; inhibition of growth at 10 µM (HOP-92): 35.9%; inhibition of growth at 10 µM (CCRF-CEM): 60.3%; inhibition of growth at 10 µM (UO-31): 51.3%; inhibition of growth at 10 µM (NCI-H460): 21.1%; inhibition of growth at 10 µM (SK-MEL-5): 59.1%; inhibition of growth at 10 µM (OVCAR-5): 10.4%; inhibition of growth at 10 µM (A498): 19.3%
CCOC(=O)C1=C(C)NC(SCc2nnc(-c3ccc(Cl)cc3)o2)=NC1c1ccc(OC)cc1 (stereo not given)	18.8	< 10	< 10	< 10	< 10	< 10	< 10	< 10	< 10	< 10	< 10	< 10	< 10	< 10	18.9	< 10	< 10	< 10	< 10	< 10	inhibition of growth at 10 µM (SF-268): < 10%; inhibition of growth at 10 µM (HL-60(TB)): < 10%; inhibition of growth at 10 µM (IGROV-1): 17.8%; inhibition of growth at 10 µM (HOP-92): 17.6%; inhibition of growth at 10 µM (CCRF-CEM): 12.9%; inhibition of growth at 10 µM (UO-31): 20.3%; inhibition of growth at 10 µM (NCI-H460): < 10%; inhibition of growth at 10 µM (SK-MEL-5): < 10%; inhibition of growth at 10 µM (OVCAR-5): < 10%; inhibition of growth at 10 µM (A498): < 10%
CCOC(=O)C1=C(C)NC(SCc2nnc(-c3ccc(OC)cc3)o2)=NC1c1ccc(F)cc1 (stereo not given)	< 10	< 10	< 10	< 10	< 10	< 10	14.5	< 10	< 10	26.5	< 10	< 10	< 10	< 10	17.5	< 10	< 10	< 10	< 10	< 10	inhibition of growth at 10 µM (SF-268): < 10%; inhibition of growth at 10 µM (HL-60(TB)): 12%; inhibition of growth at 10 µM (IGROV-1): < 10%; inhibition of growth at 10 µM (HOP-92): 21.4%; inhibition of growth at 10 µM (CCRF-CEM): 15.3%; inhibition of growth at 10 µM (UO-31): 21.7%; inhibition of growth at 10 µM (NCI-H460): < 10%; inhibition of growth at 10 µM (SK-MEL-5): < 10%; inhibition of growth at 10 µM (OVCAR-5): < 10%; inhibition of growth at 10 µM (A498): < 10%
